Measurements from ChEMBL document CHEMBL4000194, “Design and Synthesis of a Series of l-trans-4-Substituted Prolines as Selective Antagonists for the Ionotropic Glutamate Receptors Including Functional and X-ray Crystallographic Studies of New Subtype Selective Kainic Acid Receptor Subtype 1 (GluK1) Antagonist …” (J Med Chem, 2017).

Experiments:
[1] = Displacement of [3H]AMPA from AMPA receptor in rat brain synaptosomal membranes after 30 mins by TopCount microplate scintillation counting method; type: cell membranes
[2] = Displacement of [3H]kainic acid from kainate receptor in rat brain synaptosomal membranes after 60 mins by TopCount microplate scintillation counting method; type: cell membranes
[3] = Displacement of [3H]CGP39653 from NMDA receptor in rat brain synaptosomal membranes after 60 mins by TopCount microplate scintillation counting method; type: cell membranes
[4] = target: T1, Glutamate receptor ionotropic, kainate 1 (Rattus norvegicus, UniProt P22756); experiment: Displacement of [3H]NF608 from eGFP-fused recombinant rat full length GluK1 receptor expressed in HEK293T/17 cells by liquid scintillation counting method; type: cell-based
T1 sequence (P22756 whole entry, the tested form may be a part): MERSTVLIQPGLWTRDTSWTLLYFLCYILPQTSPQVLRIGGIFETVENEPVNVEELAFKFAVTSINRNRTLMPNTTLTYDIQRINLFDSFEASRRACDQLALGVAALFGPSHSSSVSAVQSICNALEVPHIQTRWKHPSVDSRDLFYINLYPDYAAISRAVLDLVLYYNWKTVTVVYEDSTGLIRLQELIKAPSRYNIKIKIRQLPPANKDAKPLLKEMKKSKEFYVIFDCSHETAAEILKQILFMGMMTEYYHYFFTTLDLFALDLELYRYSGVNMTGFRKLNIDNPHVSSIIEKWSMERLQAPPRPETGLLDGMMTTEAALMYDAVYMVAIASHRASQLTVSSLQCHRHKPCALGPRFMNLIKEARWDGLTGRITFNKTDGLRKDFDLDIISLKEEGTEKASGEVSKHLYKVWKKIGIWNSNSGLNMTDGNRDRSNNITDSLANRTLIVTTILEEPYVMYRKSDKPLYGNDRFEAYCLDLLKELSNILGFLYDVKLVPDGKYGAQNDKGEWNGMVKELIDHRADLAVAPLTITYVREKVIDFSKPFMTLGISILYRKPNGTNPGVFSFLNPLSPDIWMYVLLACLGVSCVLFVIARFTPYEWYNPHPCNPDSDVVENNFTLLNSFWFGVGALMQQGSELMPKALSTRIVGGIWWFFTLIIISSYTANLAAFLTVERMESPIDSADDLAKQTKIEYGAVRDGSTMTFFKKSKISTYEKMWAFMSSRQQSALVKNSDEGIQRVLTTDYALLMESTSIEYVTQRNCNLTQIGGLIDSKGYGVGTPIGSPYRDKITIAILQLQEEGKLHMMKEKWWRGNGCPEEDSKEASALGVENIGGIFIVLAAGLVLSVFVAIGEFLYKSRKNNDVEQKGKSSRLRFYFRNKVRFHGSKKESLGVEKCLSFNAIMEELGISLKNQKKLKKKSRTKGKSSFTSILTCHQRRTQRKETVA

[5] = target: T2, Glutamate receptor ionotropic, kainate 2 (Rattus norvegicus, UniProt P42260); experiment: Displacement of [3H]kainic acid from eGFP-fused recombinant rat full length GluK2 receptor expressed in HEK293T/17 cells by liquid scintillation counting method; type: cell-based
T2 sequence (P42260 whole entry, the tested form may be a part): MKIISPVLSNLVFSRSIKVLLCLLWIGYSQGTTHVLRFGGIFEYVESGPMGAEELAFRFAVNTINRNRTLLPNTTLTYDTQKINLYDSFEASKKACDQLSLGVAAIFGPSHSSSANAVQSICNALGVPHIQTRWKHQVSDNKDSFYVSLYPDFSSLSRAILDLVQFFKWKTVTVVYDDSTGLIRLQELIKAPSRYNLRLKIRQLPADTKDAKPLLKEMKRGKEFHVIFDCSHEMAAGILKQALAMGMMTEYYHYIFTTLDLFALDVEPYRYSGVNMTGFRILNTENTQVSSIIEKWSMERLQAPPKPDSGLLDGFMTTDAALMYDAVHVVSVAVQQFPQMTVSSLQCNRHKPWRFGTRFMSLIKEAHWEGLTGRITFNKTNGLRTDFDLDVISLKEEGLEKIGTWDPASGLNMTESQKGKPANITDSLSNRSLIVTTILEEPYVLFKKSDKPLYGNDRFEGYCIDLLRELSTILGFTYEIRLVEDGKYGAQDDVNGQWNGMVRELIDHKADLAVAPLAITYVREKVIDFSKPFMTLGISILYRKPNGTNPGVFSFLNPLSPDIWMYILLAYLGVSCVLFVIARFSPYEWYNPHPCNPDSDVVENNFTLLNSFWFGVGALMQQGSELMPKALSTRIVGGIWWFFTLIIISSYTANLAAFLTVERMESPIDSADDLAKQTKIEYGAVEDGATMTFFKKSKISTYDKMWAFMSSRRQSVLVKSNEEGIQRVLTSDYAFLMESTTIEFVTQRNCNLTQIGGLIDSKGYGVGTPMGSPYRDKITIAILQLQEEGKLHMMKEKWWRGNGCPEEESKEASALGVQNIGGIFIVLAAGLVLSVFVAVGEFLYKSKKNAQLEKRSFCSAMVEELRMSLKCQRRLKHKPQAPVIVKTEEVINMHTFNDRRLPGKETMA

[6] = target: Glutamate receptor ionotropic, kainate 3 (Rattus norvegicus, UniProt P42264); experiment: Displacement of [3H]kainic acid from eGFP-fused recombinant rat full length GluK3 receptor expressed in HEK293T/17 cells by liquid scintillation counting method; type: cell-based
Glutamate receptor ionotropic, kainate 3, sequence (P42264 whole entry, the tested form may be a part): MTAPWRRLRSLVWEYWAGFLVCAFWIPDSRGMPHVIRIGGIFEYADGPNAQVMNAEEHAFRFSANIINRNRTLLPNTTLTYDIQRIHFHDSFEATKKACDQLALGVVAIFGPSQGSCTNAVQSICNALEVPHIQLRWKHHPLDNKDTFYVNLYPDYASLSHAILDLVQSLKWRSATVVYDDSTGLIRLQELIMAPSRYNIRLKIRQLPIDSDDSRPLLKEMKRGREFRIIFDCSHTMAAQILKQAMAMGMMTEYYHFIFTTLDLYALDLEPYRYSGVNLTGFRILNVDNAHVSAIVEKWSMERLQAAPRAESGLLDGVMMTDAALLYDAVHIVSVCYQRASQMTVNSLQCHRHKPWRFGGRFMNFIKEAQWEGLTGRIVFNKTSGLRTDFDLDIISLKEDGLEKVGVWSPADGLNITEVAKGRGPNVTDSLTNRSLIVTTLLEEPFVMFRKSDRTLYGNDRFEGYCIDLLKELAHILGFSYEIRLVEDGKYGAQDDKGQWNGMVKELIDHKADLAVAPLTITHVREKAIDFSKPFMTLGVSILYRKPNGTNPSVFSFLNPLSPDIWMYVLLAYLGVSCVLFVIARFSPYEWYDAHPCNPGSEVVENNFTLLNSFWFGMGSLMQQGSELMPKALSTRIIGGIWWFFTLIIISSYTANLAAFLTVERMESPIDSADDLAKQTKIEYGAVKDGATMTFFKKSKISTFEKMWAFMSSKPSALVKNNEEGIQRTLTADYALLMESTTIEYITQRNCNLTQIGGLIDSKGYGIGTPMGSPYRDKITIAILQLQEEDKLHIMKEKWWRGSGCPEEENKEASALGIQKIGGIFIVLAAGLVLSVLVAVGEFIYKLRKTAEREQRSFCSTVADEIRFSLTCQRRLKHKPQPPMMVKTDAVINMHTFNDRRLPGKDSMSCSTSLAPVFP

Glutamate receptor 2 = Glutamate receptor 2 (Rattus norvegicus, UniProt P19491); experiment: Displacement of (RS)-[3H]AMPA from eGFP-fused recombinant rat full length GluA2 receptor expressed in HEK293T/17 cells by liquid scintillation counting method; type: cell-based
Glutamate receptor 2, sequence (P19491 whole entry, the tested form may be a part): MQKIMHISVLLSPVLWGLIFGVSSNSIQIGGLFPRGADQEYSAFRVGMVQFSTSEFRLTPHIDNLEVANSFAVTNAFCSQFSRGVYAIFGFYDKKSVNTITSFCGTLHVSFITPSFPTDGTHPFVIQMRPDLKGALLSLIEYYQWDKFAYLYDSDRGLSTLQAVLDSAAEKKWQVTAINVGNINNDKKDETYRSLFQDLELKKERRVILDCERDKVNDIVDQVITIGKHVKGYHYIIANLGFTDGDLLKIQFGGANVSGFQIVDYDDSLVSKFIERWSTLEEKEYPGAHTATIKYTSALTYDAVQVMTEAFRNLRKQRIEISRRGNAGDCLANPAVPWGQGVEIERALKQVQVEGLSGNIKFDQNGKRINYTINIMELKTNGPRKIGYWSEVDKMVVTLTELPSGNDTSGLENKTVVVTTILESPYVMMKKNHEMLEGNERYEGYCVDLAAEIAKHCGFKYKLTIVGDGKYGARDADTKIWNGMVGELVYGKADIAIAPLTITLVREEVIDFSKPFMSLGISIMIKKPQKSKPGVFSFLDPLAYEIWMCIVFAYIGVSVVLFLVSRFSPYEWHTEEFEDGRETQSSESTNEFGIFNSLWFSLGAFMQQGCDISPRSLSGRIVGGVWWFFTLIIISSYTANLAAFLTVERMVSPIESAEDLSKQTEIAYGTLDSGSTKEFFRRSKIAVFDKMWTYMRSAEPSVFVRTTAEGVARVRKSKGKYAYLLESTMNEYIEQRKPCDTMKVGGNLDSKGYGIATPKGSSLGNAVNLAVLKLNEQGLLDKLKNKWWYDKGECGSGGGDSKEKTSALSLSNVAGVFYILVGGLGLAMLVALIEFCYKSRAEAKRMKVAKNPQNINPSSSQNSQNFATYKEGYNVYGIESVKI

[7] = target: Excitatory amino acid transporter 2 (Homo sapiens, UniProt P43004); experiment: Inhibition of human EAAT2 expressed in HEK293 cells assessed as reduction in [3H]-D-Asp uptake after 15 mins by TopCount scintillation counting method; type: cell-based
Excitatory amino acid transporter 2, sequence (P43004 whole entry): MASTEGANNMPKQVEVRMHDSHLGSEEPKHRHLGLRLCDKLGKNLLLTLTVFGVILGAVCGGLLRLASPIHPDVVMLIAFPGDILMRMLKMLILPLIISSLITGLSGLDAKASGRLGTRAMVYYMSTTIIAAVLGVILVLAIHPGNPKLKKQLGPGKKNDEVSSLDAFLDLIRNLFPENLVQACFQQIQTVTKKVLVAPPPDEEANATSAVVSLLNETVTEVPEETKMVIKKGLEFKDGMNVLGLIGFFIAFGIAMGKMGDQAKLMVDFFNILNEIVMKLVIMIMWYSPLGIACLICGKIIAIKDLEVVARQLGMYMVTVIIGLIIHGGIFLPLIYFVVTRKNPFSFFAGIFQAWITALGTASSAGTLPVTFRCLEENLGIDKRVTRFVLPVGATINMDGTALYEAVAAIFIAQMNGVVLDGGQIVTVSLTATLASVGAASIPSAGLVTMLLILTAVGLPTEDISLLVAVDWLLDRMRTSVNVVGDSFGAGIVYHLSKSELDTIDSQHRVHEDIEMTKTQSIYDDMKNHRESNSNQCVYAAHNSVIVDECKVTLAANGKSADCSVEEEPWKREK

[8] = target: T3, Excitatory amino acid transporter 3 (Homo sapiens, UniProt P43005); experiment: Inhibition of human EAAT3 expressed in HEK293 cells assessed as reduction in [3H]-D-Asp uptake after 15 mins by TopCount scintillation counting method; type: cell-based
T3 sequence (P43005 whole entry): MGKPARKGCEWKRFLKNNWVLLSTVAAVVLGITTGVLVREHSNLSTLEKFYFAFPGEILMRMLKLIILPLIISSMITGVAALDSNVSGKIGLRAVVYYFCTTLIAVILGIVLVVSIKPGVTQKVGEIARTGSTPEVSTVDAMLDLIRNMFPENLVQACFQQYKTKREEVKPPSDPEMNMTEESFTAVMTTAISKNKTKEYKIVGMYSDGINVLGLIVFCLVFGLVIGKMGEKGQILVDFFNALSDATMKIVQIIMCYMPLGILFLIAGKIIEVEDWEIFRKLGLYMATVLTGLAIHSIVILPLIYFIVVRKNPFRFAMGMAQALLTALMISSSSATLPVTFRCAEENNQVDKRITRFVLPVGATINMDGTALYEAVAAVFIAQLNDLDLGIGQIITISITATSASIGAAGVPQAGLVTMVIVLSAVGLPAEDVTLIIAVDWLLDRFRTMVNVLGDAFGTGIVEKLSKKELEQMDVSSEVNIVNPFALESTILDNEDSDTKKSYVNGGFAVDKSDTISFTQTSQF

[9] = target: Excitatory amino acid transporter 1 (Homo sapiens, UniProt P43003); experiment: Inhibition of human EAAT1 expressed in HEK293 cells assessed as reduction in [3H]-D-Asp uptake after 15 mins by TopCount scintillation counting method; type: cell-based
Excitatory amino acid transporter 1, sequence (P43003 whole entry): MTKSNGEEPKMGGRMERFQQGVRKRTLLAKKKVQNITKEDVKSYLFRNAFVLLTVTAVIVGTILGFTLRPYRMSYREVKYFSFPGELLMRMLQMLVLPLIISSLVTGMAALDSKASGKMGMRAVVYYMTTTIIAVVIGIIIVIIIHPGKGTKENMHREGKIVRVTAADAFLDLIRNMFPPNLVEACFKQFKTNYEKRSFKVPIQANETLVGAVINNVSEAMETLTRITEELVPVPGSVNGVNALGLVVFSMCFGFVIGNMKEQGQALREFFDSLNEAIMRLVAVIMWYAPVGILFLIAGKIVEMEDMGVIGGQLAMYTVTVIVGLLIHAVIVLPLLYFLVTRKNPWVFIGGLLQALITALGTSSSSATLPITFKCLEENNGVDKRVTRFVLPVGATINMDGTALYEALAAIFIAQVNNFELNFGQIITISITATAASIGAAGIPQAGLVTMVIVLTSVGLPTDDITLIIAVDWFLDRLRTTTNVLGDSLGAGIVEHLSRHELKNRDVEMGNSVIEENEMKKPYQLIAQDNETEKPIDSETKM

[10] = target: T1, Glutamate receptor ionotropic, kainate 1; experiment: Antagonist activity at recombinant rat full length GluK1 receptor expressed in HEK293T cells assessed as inhibition of glutamate induced increase in peak current at -100mV holding potential by patch-clamp method; type: cell-based
Summary of the method: (§1)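 Rat GluK1-2a or GluK2a cDNA was transiently co-transfected with eGFP into HEK293T/17 cells by calcium phosphate, 24 h after low-density plating on poly-D-lysine. Recordings were made 36–48 h after transfection. Outside-out patches at −100 mV received fast piezo applications of 1 mM Glu (250 ms). Antagonist was added to control and agonist solutions (final 0.001–300 μM). Peak current was taken as % of control (mean ± SEM, 3–5 responses per concentration), and IC50 was fitted with a Hill equation.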

[11] = target: T2, Glutamate receptor ionotropic, kainate 2; experiment: Antagonist activity at recombinant rat full length GluK2 receptor expressed in HEK293T cells assessed as inhibition of glutamate induced increase in peak current at -100mV holding potential by patch-clamp method; type: cell-based; summary of the method: as §1
[12] = target: T1, Glutamate receptor ionotropic, kainate 1; experiment: Displacement of [3H]-(2S,4R)-4-Methylglutamic acid from rat eGFP-fused GluK1 receptor LBD expressed in HEK293T/17 cells by liquid scintillation counting method; type: cell-based

Compound | Ki [1] [µM] | Ki [2] [µM] | Ki [3] [µM] | Ki ([4]; read-out: Ki) [µM] | Ki [5] [µM] | Ki ([6]; read-out: Ki) [µM] | Ki (Glutamate receptor 2) [µM] | Ki ([6]; read-out: pKi (converted)) [µM] | IC50 [7] [mM] | IC50 [8] [mM] | IC50 [9] [mM] | Ki ([4]; read-out: pKi (converted)) [µM] | IC50 [10] [µM] | IC50 [11] [µM] | Ki [12] [nM] | pKi [3]
O=C(O)c1cccc(S[C@H]2CN[C@H](C(=O)O)C2)c1 | > 100 | > 100 | 78 | > 100 | > 100 | > 100 | – | – | – | – | – | – | – | – | – | 4.11
Cc1cccc(C(=O)O)c1O[C@H]1CN[C@H](C(=O)O)C1 | > 100 | > 100 | > 100 | 5.4 | > 1000 | > 100 | > 100 | – | – | – | – | – | – | – | – | –
O=C(O)c1ccc(O[C@@H]2CN[C@H](C(=O)O)C2)cc1 | > 100 | > 100 | > 100 | > 100 | > 100 | > 100 | – | – | – | – | – | – | – | – | – | –
Cl.O=C(O)c1cccc(C[C@H]2CN[C@H](C(=O)O)C2)c1 | > 100 | > 100 | 69 | > 100 | > 100 | > 100 | – | – | – | – | – | – | – | – | – | 4.18
O=C(O)Cc1cccc(O[C@H]2CN[C@H](C(=O)O)C2)c1 | > 100 | > 100 | > 100 | > 100 | > 100 | > 100 | > 100 | – | – | – | – | – | – | – | – | –
O=C(O)c1ccccc1S[C@H]1CN[C@H](C(=O)O)C1 | > 100 | > 100 | 19 | 8.4 | > 100 | 22 | – | – | – | – | – | – | – | – | – | 4.73
O=C(O)c1cccc(S[C@@H]2CN[C@H](C(=O)O)C2)c1 | > 100 | > 100 | > 100 | > 100 | > 100 | > 100 | – | – | – | – | – | – | – | – | – | –
O=C(O)c1ccc(O[C@H]2CN[C@H](C(=O)O)C2)c(C(=O)O)c1 | > 100 | > 100 | > 100 | 100 | > 1000 | > 100 | > 100 | – | – | – | – | – | – | – | – | –
CC(=O)c1ccc(O[C@H]2CN[C@H](C(=O)O)C2)c(C(=O)O)c1 | > 100 | > 100 | > 100 | 4.7 | > 100 | 30 | > 100 | – | – | – | – | – | – | – | – | –
O=C(O)c1ccccc1S[C@@H]1CN[C@H](C(=O)O)C1 | > 100 | > 100 | > 100 | > 100 | > 100 | > 100 | – | – | – | – | – | – | – | – | – | –
O=C(O)c1ccc2ccccc2c1O[C@H]1CN[C@H](C(=O)O)C1 | > 100 | > 100 | > 100 | > 100 | > 100 | > 100 | > 100 | – | – | – | – | – | – | – | – | –
Cl.O=C(O)c1ccc(O[C@H]2CN[C@H](C(=O)O)C2)cc1 | > 100 | > 100 | 81 | > 100 | > 100 | > 100 | – | – | > 1 | > 1 | > 1 | – | – | – | – | 4.11

The next lines start with results.

Ki [1] [µM] | Ki [2] [µM] | Ki [3] [µM] | Ki ([4]; read-out: Ki) [µM] | Ki [5] [µM] | Ki ([6]; read-out: Ki) [µM] | Ki (Glutamate receptor 2) [µM] | Ki ([6]; read-out: pKi (converted)) [µM] | IC50 [7] [mM] | IC50 [8] [mM] | IC50 [9] [mM] | Ki ([4]; read-out: pKi (converted)) [µM] | IC50 [10] [µM] | IC50 [11] [µM] | Ki [12] [nM] | Compound | pKi [3]
> 100 | > 100 | > 100 | 4.5 | > 100 | 137 | > 100 | 132 | – | – | – | – | – | – | – | O=C(O)c1c(O[C@H]2CN[C@H](C(=O)O)C2)ccc2ccccc12 | –
> 100 | > 100 | > 100 | 36 | > 100 | > 1000 | – | – | > 1 | > 1 | > 1 | 33.1 | – | – | – | O=C(O)c1cccc(O[C@H]2CN[C@H](C(=O)O)C2)c1 | –
> 100 | > 100 | > 100 | > 100 | > 100 | > 100 | – | – | – | – | – | – | – | – | – | O=C(O)c1cccc(O[C@@H]2CN[C@H](C(=O)O)C2)c1 | –
> 100 | > 100 | > 100 | 4 | > 100 | > 100 | – | – | > 1 | > 1 | > 1 | – | 5.7 | > 100 | 2270 | O=C(O)c1ccccc1O[C@H]1CN[C@H](C(=O)O)C1 | –
> 100 | > 100 | > 100 | 3.5 | > 1000 | > 100 | > 100 | – | – | – | – | – | – | – | – | O=C(O)c1cc2ccccc2cc1O[C@H]1CN[C@H](C(=O)O)C1 | –
> 100 | > 100 | > 100 | 24 | > 1000 | > 100 | > 100 | – | – | – | – | – | – | – | – | O=C(O)Cc1ccccc1O[C@H]1CN[C@H](C(=O)O)C1 | –
> 100 | > 100 | > 100 | > 100 | > 100 | > 100 | – | – | > 1 | > 1 | > 1 | – | – | – | – | O=C(O)c1ccccc1O[C@@H]1CN[C@H](C(=O)O)C1 | –
> 100 | > 100 | > 100 | 24 | > 100 | > 100 | > 100 | – | – | – | – | – | – | – | – | Cc1ccc(O[C@H]2CN[C@H](C(=O)O)C2)c(C(=O)O)c1 | –
